# From ChEMBL document CHEMBL5058577, “EUbOPEN Chemogenomics Library 2 (Multiplex)” (2022)
# Tested on: Fibroblast
# Experiment: Multiplex assay against human fibroblast
# Format: toxicity, cell-based
# How it was run: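 Imaging took place on a CQ1 microscope at 37°C and 5% CO2 once compound had been added to live cells stained at seeding with Hoechst33342, BioTracker Green Microtubule Cytoskeleton Dye, MitoTracker Red and Annexin V Alexa Fluor 680. CellPathfinder machine-learning gating classed cells as Hoechst high-intensity objects or normal cells, classed normal cells as having healthy, pyknosed or fragmented nuclei, and classed pyknosed cells as mitotic or apoptotic. Tubulin, mitochondrial-mass and membrane-permeability phenotypes are per cents of the healthy-nucleus cells.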
# [1] = 12 h, 1 µM, compound concentration 1 uM, replicate 1
# [2] = 12 h, 1 µM, compound concentration 1 uM, replicate 2
# [3] = 12 h, 10 µM, compound concentration 10 uM, replicate 1
# [4] = 12 h, 10 µM, compound concentration 10 uM, replicate 2
# [5] = 24 h, 1 µM, compound concentration 1 uM, replicate 1
# [6] = 24 h, 1 µM, compound concentration 1 uM, replicate 2
# [7] = 24 h, 10 µM, compound concentration 10 uM, replicate 1
# [8] = 24 h, 10 µM, compound concentration 10 uM, replicate 2
# [9] = 48 h, 1 µM, compound concentration 1 uM, replicate 1
# [10] = 48 h, 1 µM, compound concentration 1 uM, replicate 2
# [11] = 48 h, 10 µM, compound concentration 10 uM, replicate 1
# [12] = 48 h, 10 µM, compound concentration 10 uM, replicate 2
smiles,measurement,setting,value
CC(C)c1noc(N2CCC(COc3ccc(-c4ccc(S(C)(=O)=O)cc4)nc3)CC2)n1 [GSK-1292263],Population Apoptotic (%),[1],38%
same,Population Fragmented Nuclei (%),[1],14%
same,Population Healthy Nuclei (%),[1],74%
same,Population Hoechst High Intensity Objects (%),[1],2%
same,Population Membrane Permeable-Phenotype (%),[1],0%
same,Population Mitochondria Different-Phenotype (%),[1],1%
same,Population Mitotic Cells (%),[1],61%
same,Population Normal (%),[1],97%
same,Population Pyknosed Nuclei (%),[1],11%
same,Population Tubulin-Different-Phenotype (%),[1],21%
same,Total Cell Count,[1],189
same,Population Apoptotic (%),[2],29%
same,Population Fragmented Nuclei (%),[2],18%
same,Population Healthy Nuclei (%),[2],50%
same,Population Hoechst High Intensity Objects (%),[2],6%
same,Population Membrane Permeable-Phenotype (%),[2],4%
same,Population Mitochondria Different-Phenotype (%),[2],5%
same,Population Mitotic Cells (%),[2],70%
same,Population Normal (%),[2],93%
same,Population Pyknosed Nuclei (%),[2],31%
same,Population Tubulin-Different-Phenotype (%),[2],41%
same,Total Cell Count,[2],149
same,Population Apoptotic (%),[3],39%
same,Population Fragmented Nuclei (%),[3],8%
same,Population Healthy Nuclei (%),[3],65%
same,Population Hoechst High Intensity Objects (%),[3],3%
same,Population Membrane Permeable-Phenotype (%),[3],1%
same,Population Mitochondria Different-Phenotype (%),[3],5%
same,Population Mitotic Cells (%),[3],60%
same,Population Normal (%),[3],96%
same,Population Pyknosed Nuclei (%),[3],26%
same,Population Tubulin-Different-Phenotype (%),[3],39%
same,Total Cell Count,[3],162
same,Population Apoptotic (%),[4],35%
same,Population Fragmented Nuclei (%),[4],26%
same,Population Healthy Nuclei (%),[4],45%
same,Population Hoechst High Intensity Objects (%),[4],2%
same,Population Membrane Permeable-Phenotype (%),[4],6%
same,Population Mitochondria Different-Phenotype (%),[4],10%
same,Population Mitotic Cells (%),[4],64%
same,Population Normal (%),[4],97%
same,Population Pyknosed Nuclei (%),[4],27%
same,Population Tubulin-Different-Phenotype (%),[4],61%
same,Total Cell Count,[4],145
same,Population Apoptotic (%),[5],50%
same,Population Fragmented Nuclei (%),[5],9%
same,Population Healthy Nuclei (%),[5],78%
same,Population Hoechst High Intensity Objects (%),[5],3%
same,Population Membrane Permeable-Phenotype (%),[5],1%
same,Population Mitochondria Different-Phenotype (%),[5],0%
same,Population Mitotic Cells (%),[5],50%
same,Population Normal (%),[5],96%
same,Population Pyknosed Nuclei (%),[5],11%
same,Population Tubulin-Different-Phenotype (%),[5],17%
same,Total Cell Count,[5],182
same,Population Apoptotic (%),[6],44%
same,Population Fragmented Nuclei (%),[6],20%
same,Population Healthy Nuclei (%),[6],53%
same,Population Hoechst High Intensity Objects (%),[6],7%
same,Population Membrane Permeable-Phenotype (%),[6],4%
same,Population Mitochondria Different-Phenotype (%),[6],2%
same,Population Mitotic Cells (%),[6],55%
same,Population Normal (%),[6],92%
same,Population Pyknosed Nuclei (%),[6],25%
same,Population Tubulin-Different-Phenotype (%),[6],41%
same,Total Cell Count,[6],142
same,Population Apoptotic (%),[7],52%
same,Population Fragmented Nuclei (%),[7],12%
same,Population Healthy Nuclei (%),[7],67%
same,Population Hoechst High Intensity Objects (%),[7],2%
same,Population Membrane Permeable-Phenotype (%),[7],1%
same,Population Mitochondria Different-Phenotype (%),[7],5%
same,Population Mitotic Cells (%),[7],47%
same,Population Normal (%),[7],97%
same,Population Pyknosed Nuclei (%),[7],20%
same,Population Tubulin-Different-Phenotype (%),[7],50%
same,Total Cell Count,[7],168
same,Population Apoptotic (%),[8],46%
same,Population Fragmented Nuclei (%),[8],21%
same,Population Healthy Nuclei (%),[8],55%
same,Population Hoechst High Intensity Objects (%),[8],3%
same,Population Membrane Permeable-Phenotype (%),[8],10%
same,Population Mitochondria Different-Phenotype (%),[8],10%
same,Population Mitotic Cells (%),[8],53%
same,Population Normal (%),[8],96%
same,Population Pyknosed Nuclei (%),[8],23%
same,Population Tubulin-Different-Phenotype (%),[8],56%
same,Total Cell Count,[8],123
same,Population Apoptotic (%),[9],66%
same,Population Fragmented Nuclei (%),[9],19%
same,Population Healthy Nuclei (%),[9],74%
same,Population Hoechst High Intensity Objects (%),[9],3%
same,Population Membrane Permeable-Phenotype (%),[9],0%
same,Population Mitochondria Different-Phenotype (%),[9],1%
same,Population Mitotic Cells (%),[9],33%
same,Population Normal (%),[9],96%
same,Population Pyknosed Nuclei (%),[9],6%
same,Population Tubulin-Different-Phenotype (%),[9],22%
same,Total Cell Count,[9],193
same,Population Apoptotic (%),[10],54%
same,Population Fragmented Nuclei (%),[10],27%
same,Population Healthy Nuclei (%),[10],47%
same,Population Hoechst High Intensity Objects (%),[10],8%
same,Population Membrane Permeable-Phenotype (%),[10],13%
same,Population Mitochondria Different-Phenotype (%),[10],4%
same,Population Mitotic Cells (%),[10],45%
same,Population Normal (%),[10],91%
same,Population Pyknosed Nuclei (%),[10],24%
same,Population Tubulin-Different-Phenotype (%),[10],55%
same,Total Cell Count,[10],156
same,Population Apoptotic (%),[11],63%
same,Population Fragmented Nuclei (%),[11],13%
same,Population Healthy Nuclei (%),[11],65%
same,Population Hoechst High Intensity Objects (%),[11],2%
same,Population Membrane Permeable-Phenotype (%),[11],0%
same,Population Mitochondria Different-Phenotype (%),[11],8%
same,Population Mitotic Cells (%),[11],36%
same,Population Normal (%),[11],97%
same,Population Pyknosed Nuclei (%),[11],20%
same,Population Tubulin-Different-Phenotype (%),[11],48%
same,Total Cell Count,[11],164
same,Population Apoptotic (%),[12],50%
same,Population Fragmented Nuclei (%),[12],31%
same,Population Healthy Nuclei (%),[12],51%
same,Population Hoechst High Intensity Objects (%),[12],0%
same,Population Membrane Permeable-Phenotype (%),[12],9%
same,Population Mitochondria Different-Phenotype (%),[12],14%
same,Population Mitotic Cells (%),[12],50%
same,Population Normal (%),[12],100%
same,Population Pyknosed Nuclei (%),[12],17%
same,Population Tubulin-Different-Phenotype (%),[12],76%
same,Total Cell Count,[12],125
